How the values were obtained:
[1] = biological target: T1, Vascular cell adhesion protein 1 (Homo sapiens, UniProt P19320); assay: In vitro inhibitory potency compared to PMA induced VCAM-1 expression in human endothelial cells (ELISA assay)
T1 sequence (P19320 whole entry): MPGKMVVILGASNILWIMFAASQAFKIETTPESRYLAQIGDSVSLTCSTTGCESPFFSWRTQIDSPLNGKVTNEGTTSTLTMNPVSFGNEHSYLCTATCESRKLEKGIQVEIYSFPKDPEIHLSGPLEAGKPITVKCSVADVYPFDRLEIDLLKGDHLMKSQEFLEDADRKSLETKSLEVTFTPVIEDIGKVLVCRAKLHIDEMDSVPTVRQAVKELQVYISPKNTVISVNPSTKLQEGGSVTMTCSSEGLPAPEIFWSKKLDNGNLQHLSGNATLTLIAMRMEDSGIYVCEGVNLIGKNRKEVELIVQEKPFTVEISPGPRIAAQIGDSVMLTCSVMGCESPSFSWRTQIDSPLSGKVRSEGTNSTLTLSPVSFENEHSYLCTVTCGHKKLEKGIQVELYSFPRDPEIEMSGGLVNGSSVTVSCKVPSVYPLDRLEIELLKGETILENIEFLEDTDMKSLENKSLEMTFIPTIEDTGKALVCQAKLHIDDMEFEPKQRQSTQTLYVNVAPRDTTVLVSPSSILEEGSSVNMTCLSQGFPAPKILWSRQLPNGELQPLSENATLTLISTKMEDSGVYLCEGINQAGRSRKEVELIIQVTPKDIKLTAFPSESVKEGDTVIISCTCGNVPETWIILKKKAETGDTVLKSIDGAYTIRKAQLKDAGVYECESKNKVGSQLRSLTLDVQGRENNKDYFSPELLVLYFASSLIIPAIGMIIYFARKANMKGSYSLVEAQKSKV
Method in brief: (§1)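 Primary HUVECs seeded at 5 × 10^4 cells/mL in EBM/2% FBS with EGF, bovine brain extract and gentamicin. Compound added next day for 24 h at 37 °C, then inducer (IL-1β or PMA, level not stated) for 6 h at 37 °C. Whole-cell ELISA used mouse monoclonal anti-ICAM-1 or anti-VCAM-1, HRP donkey anti-mouse IgG and OPD, read at 490 nm. Run in triplicate.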

[2] = Inhibition of VCAM-1 in human endothelial cells
[3] = biological target: T1, Vascular cell adhesion protein 1; assay: In vitro inhibitory potency compared to IL1-beta induced VCAM-1 expression in human endothelial cells (ELISA assay); method in brief: as §1
[4] = biological target: T1, Vascular cell adhesion protein 1; assay: Inhibition of VCAM-1 in human endothelial cells
Method in brief: (§2)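 Whole-cell ELISA on primary HUVECs plated at 5 × 10^4 cells/mL in EBM/2% FBS with growth supplements. Compound preincubated 24 h at 37 °C, then inducer added (TNFα at 5 ng/mL final, or IL-1β or PMA in its place) for 6 h at 37 °C. Mouse monoclonal anti-E-selectin, anti-ICAM-1 or anti-VCAM-1 was applied overnight at 4 °C, then HRP anti-mouse IgG. Detection with OPD, A490. Triplicate assays.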

[5] = biological target: T1, Vascular cell adhesion protein 1; assay: In vitro inhibitory potency compared to PMA induced VCAM-1 in human endothelial cells (ELISA assay); method in brief: as §2
[6] = biological target: T1, Vascular cell adhesion protein 1; assay: In vitro inhibitory potency compared to IL1-beta induced VCAM-1 in human endothelial cells (ELISA assay); method in brief: as §2
[7] = biological target: T1, Vascular cell adhesion protein 1; assay: In vitro inhibitory potency compared to TNF-alpha induced VCAM-1 in human endothelial cells (ELISA assay); method in brief: as §2

| Structure (SMILES) | IC50 [1] | IC50 [2] | IC50 [3] | IC50 [4] | IC50 [5] | IC50 [6] | IC50 [7] |
| --- | --- | --- | --- | --- | --- | --- | --- |
| CNC(=O)c1cc2c(Oc3ccc(Cl)cc3)cncc2s1 [4-(4-Chloro-phenoxy)-thieno[2,3-c]pyridine-2-carboxylic acid methylamide] | 0.2 µM | > 1 µM | 0.07 µM |  |  |  |  |
| Cc1ccc(Sc2cncc3sc(C(N)=O)cc23)cc1 [4-p-Tolylsulfanyl-thieno[2,3-c]pyridine-2-carboxylic acid amide] |  |  |  | > 1 µM |  |  |  |
| CNC(=O)c1cc2c(Oc3ccc(COCCOCCOC)cc3)cncc2s1 [4-{4-[2-(2-Methoxy-ethoxy)-ethoxymethyl]-phenoxy}-thieno[2,3-c]pyridine-2-carboxylic acid methylamide] |  | 0.12 µM |  |  | 0.02 µM | 0.02 µM | 0.03 µM |

From BindingDB's records for doi:10.1021/jm0101702 (Abbott Laboratories, 2001)
